Compound activity deposited in PubChem by several laboratories.
The list is not random: actives were taken first. Their share in the collection is about 4.9%.
APP 5'UTR act – activates APP 5'UTR luciferase reporter; SH-SY5Y APP 5'UTR luciferase reporter, luminescence; zero percent = DMSO vehicle wells; activation, % at 2 µM; 190,000 tested, 1% active; AID 1276;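 active means activation above a set limit, based on mean plus 3 SD of controls, cut at about 140% in these data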
NF-kB neuron act – NF-kB expression increase, human neuronal cells; NF-kB reporter expression; active compounds read high; fold change at 12.5 µM; 190,000 tested, 1.6% active; AID 1239; in the data active means fold change above about 3.3
STAT3 blocker – inhibitors of IL-6 induced STAT3 signaling | U3A cells, IL-6 STAT3-luciferase reporter, luminescence; host cell line lacks STAT1 | inhibition, % at 5.5 µM | 190,000 tested, 0.89% active | AID 862;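 active means inhibition above the mean inhibition across all screened compounds plus 3 SD, cut at about 44% in these data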;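 further: 0% = DMSO only wells and 100% = 100 µM nifuroxazide control wells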
STAT1 inh – STAT1 signaling inhibition. AID 920. 200,000 tested, 0.35% active. inhibition, % at 5.5 µM. NIH 3T3 STAT1-luciferase reporter, IFN-gamma, luminescence;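 active means inhibition above a set limit, the mean inhibition across all tested compounds plus 3 SD, cut at about 34% in these data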;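 further: 0% = IFN-gamma with DMSO and 100% = IFN-gamma with 300 µM nifuroxazide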
STAT1 activator – increases IFN-gamma driven STAT1 reporter signal; activation (% of control), % at 5.5 µM; NIH 3T3 STAT1-luciferase reporter, luminescence; 100% = IFN-gamma alone, no compound; 200,000 tested, 2.6% active;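 active means activation above the screen-wide mean activation plus 3 SD, cut at about 130% in these data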;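 further: raw ratio to IFN-gamma control signal so 100% means no change and 0% no light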
STAT3 activator – increases IL-6 driven STAT3 reporter signal. activation (% of control), % at 5.6 µM. U3A cells, IL-6 STAT3-luciferase reporter, luminescence; 100% = signal with IL-6 EC80 alone. AID 871. 190,000 tested, 0.91% active;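 active means activation above the screen-wide mean of compound activation plus 3 SD, cut at about 130% in these data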;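 further: 0% = background luminescence of wells with medium and substrate only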
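Test system: STAT3-luciferase reporter U3A cells; Detection: reporter luminescence signal; Times: 1 h compound pre-exposure, 6 h IL-6 stimulation, 37 °C; Benchmarks: IL-6-only high control; Also added: IL-6 stimulus at 33 ng/mL final.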
The depositor's hits bear a star; · = no result shown.

SMILES	APP 5'UTR act	NF-kB neuron act	STAT3 blocker	STAT1 inh	STAT1 activator	STAT3 activator
CCOC(=O)C1C(c2cccs2)NC(=O)N(C)C1(O)C(F)(F)F (centres undefined)	-10	1.1	3	-5	104	101
COc1cccc2cc(-c3cn4cccc(C)c4n3)c(=O)oc12	57	·	-3	-39	136*	105
COc1ccc(CCNC(=O)c2cccnc2)cc1	13	1.2	1	1	98	100
c1cncc(-c2nc(-c3ccc4c(c3)OCO4)cs2)c1	54	2.5	5	-47	143*	99
Cc1cc(NC(=O)CSC2=Nc3ccccc3C3=NC(Cc4ccccc4)C(=O)N23)n[nH]1 (centres undefined)	-9	1.2	5	-2	102	99
O=C(Nc1ccc(Cl)cc1)c1ccc(Br)cc1F	150*	7.8*	-2	-43	140*	101
CN(C)CCCN1C(=O)c2cccc3c([N+](=O)[O-])ccc(c23)C1=O	-80	4.3*	-5	-48	143*	109
Cc1nc2c(Cl)cccc2[nH]1	·	1.1	-30	-2	102	133*
COc1ccccc1C1CC(c2cccs2)=Nc2ccccc2S1 (centres undefined)	146*	1.8	-34	-13	112	133*
O=C(CCc1ccccc1)Nc1ccccc1F	·	3.5*	-2	-46	144*	102
CCN(CC)S(=O)(=O)c1ccc(NC(=O)COC(=O)c2ccc(NC(=O)CC#N)cc2)cc1	-11	1.3	9	2	97	97
CCCCCOc1ccc(CN2CCOCC2)cc1Cl	144*	1.9	-1	-15	116	106
C/C(=N\Nc1nc2ccccc2s1)c1ccc(Br)s1	17	1.3	-22	3	95	126
COc1ccc(OCC(=O)Nc2cc(OC)cc(OC)c2)cc1	-3	1.3	2	-6	106	104
Clc1cccc(-c2nc(-c3ccccn3)no2)c1	97	1.6	81*	54*	63	33
OC(COc1ccccc1)CSc1ncn[nH]1 (centres undefined)	19	1	-2	-8	107	105
c1ccc(-n2ncc3c(N4CCCCC4)ncnc32)cc1	115	2	96*	66*	40	25
COCC(=O)Nc1nc2ccccc2s1	7	1.9	-11	-21	120	109
CCCC(=O)N1CCN(c2ccc(NC(=O)c3ccc([N+](=O)[O-])o3)cc2)CC1	-70	·	9	-56	148*	96
O=C(N/N=C/C=C/c1ccccc1)c1n[nH]c2c1CCC2	-61	1.3	-5	-18	117	103
O=C(Nc1ccc(F)cc1)c1ccccc1F	52	1.7	15	-11	110	87
CCCc1c(C)c2cccc(C)c2[nH]c1=O	2	1.3	29	1	99	81
Cc1csc(NC(=O)c2cncc(Br)c2)n1	132	3.3*	22	-32	128	86
CC(=O)C1=C(O)C(=O)N(c2cccc(C(=O)O)c2)C1c1ccc(F)cc1 (centres undefined)	4	1	9	-6	105	95
Cc1cc(C(=O)Cn2nc(C(=O)O)c3ccccc3c2=O)c(C)n1CC(F)(F)F	-8	1.6	-11	-44	142*	111
SMILES	APP 5'UTR act	NF-kB neuron act	STAT3 blocker	STAT1 inh	STAT1 activator	STAT3 activator
CN(C)C(=O)C1CCC(=O)N1Cc1cccs1 (centres undefined)	-14	1.2	8	-2	100	102
Cc1ccc(-c2cc(NC(=O)CCl)n(-c3ccccc3)n2)cc1	28	3	24	0	100	80
O=C(CCS(=O)(=O)Cc1ccccc1)NCC1CCCO1 (centres undefined)	10	1.2	10	4	96	94
CCN1CCN(CCOc2ccc(Cl)cc2)CC1	7	1.3	10	-16	113	97
Oc1oc(-c2ccccc2)nc1C=Nc1ccccc1	47	2.5	18	-35	132*	87
CCCNC(=O)c1noc2c1CCc1ccccc1-2	28	2	14	-21	119	93
